Experimental data taken from ChEMBL document CHEMBL1125183, “3-Hydroxy-3-methylglutaryl-coenzyme a reductase inhibitors. 7. Modification of the hexahydronaphthalene moiety of simvastatin: 5-oxygenated and 5-oxa derivatives” (J Med Chem, 1991).

Experiments:
[1] = Relative potency with respect to compactin; assay type: ADME
[2] = molecular target: T1, 3-hydroxy-3-methylglutaryl-coenzyme A reductase (Rattus norvegicus, UniProt P51639); test: In vitro ability to inhibit solubilized, partially purified, rat liver HMG-CoA reductase
T1 sequence (P51639 whole entry): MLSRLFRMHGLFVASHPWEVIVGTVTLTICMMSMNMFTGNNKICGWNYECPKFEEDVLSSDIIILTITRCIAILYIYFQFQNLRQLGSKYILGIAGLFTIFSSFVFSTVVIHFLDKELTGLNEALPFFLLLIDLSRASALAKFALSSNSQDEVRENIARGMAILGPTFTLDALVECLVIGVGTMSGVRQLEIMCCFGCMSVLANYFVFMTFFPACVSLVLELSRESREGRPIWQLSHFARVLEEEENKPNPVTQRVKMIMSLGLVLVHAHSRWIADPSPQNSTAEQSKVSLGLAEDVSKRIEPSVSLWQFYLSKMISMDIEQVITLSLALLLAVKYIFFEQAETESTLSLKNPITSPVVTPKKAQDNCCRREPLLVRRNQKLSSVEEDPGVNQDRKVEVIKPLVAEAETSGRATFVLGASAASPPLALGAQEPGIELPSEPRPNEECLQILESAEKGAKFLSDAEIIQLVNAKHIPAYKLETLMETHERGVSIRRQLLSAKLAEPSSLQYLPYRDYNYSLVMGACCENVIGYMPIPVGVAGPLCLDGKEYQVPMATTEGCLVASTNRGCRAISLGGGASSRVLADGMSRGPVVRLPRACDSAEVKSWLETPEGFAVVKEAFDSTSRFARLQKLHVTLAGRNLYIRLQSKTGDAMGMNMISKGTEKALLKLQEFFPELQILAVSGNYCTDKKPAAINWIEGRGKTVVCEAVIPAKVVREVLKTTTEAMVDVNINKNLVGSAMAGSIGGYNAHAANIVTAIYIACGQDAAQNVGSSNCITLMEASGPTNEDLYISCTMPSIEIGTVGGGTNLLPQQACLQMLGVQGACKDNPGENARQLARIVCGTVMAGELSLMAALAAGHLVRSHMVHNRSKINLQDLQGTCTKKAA
How it was run: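 Enzyme tested as the sodium salt of the dihydroxy carboxylate form, against solubilized, partially purified rat liver HMG-CoA reductase. Conditions follow a procedure the paper cites from earlier work.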

Rattus norvegicus = species: Rattus norvegicus; test: The compound was evaluated for acute inhibition of cholesterol synthesis in rat; percent change of [14C]cholesterol; assay type: functional
How it was run: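 Rats received a single oral dose of 0.45 mg/kg. Synthesis of cholesterol from [14C]acetate was measured at a fixed time after dosing and reported as % change in [14C]cholesterol.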

Canis familiaris [3] = test: Inhibition of cholesterol synthesis in cholestyramine-primed dogs at 4 mg/kg per day dose in Dog 2; assay type: functional, Canis lupus familiaris
How it was run: (§1)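 Male beagles were fed a low-cholesterol semisynthetic diet once daily, with 12 g cholestyramine per day in the diet. Pretreatment plasma cholesterol was established, then one dog per compound received 4 mg/kg mixed into the diet for 21 days and was then crossed over to the lovastatin control at the same dose for 2-3 weeks. Jugular blood was taken twice weekly. Plasma cholesterol was measured colorimetrically (Liebermann-Burchard) after extraction and saponification and reported as % change from the resin-treated state.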

Canis familiaris [4] = test: Inhibition of cholesterol synthesis in cholestyramine-primed dogs at 4 mg/kg per day dose in Dog-3; assay type: functional, Canis lupus familiaris; how it was run: as §1
Canis familiaris [5] = test: Inhibition of cholesterol synthesis in cholestyramine-primed dogs at 4 mg/kg per day dose in Dog-1; assay type: functional, Canis lupus familiaris; how it was run: as §1
Canis familiaris [6] = test: Inhibition of cholesterol synthesis in cholestyramine-primed dogs at 4 mg/kg per day dose in Dog-2; assay type: functional, Canis lupus familiaris; how it was run: as §1
Canis familiaris [7] = test: Inhibition of cholesterol synthesis in cholestyramine-primed dogs at 4 mg/kg per day dose in Dog-3:; assay type: functional, Canis lupus familiaris; how it was run: as §1
Canis familiaris [8] = test: Inhibition of cholesterol synthesis in cholestyramine-primed dogs at 4 mg/kg per day dose in Dog 1; assay type: functional, Canis lupus familiaris; how it was run: as §1

Relative potency [1] | IC50 [2] | SMILES | Change (Rattus norvegicus) | also measured
258 | 6.6 nM | CCC(C)(C)C(=O)O[C@H]1C[C@@](C)(CSc2ccccc2)O[C@@H]2CC[C@H](C)[C@H](CC[C@@H]3C[C@@H](O)CC(=O)O3)C12 (some centres not stated) | -34% | –
300 | 6 nM | CCC(C)(C)C(=O)O[C@H]1C[C@@H](C)[C@@H](OCCc2ccccc2)[C@@H]2CC[C@H](C)[C@H](CC[C@@H]3C[C@@H](O)CC(=O)O3)C12 (some centres not stated) | -39% | –
61 | 48.6 nM | CCC(C)(C)C(=O)O[C@H]1C[C@H](C)[C@@H](O)[C@@H]2CC[C@H](C)[C@H](CC[C@@H]3C[C@@H](O)CC(=O)O3)C12 (some centres not stated) | -54% | Change (Canis familiaris [3]): 34%
0.9 | 1700 nM | C=C(C)C[C@H](OC(=O)C(C)(C)CC)C1[C@H](O)CC[C@H](C)[C@@H]1CC[C@@H]1C[C@@H](O)CC(=O)O1 (some centres not stated) | – | –
280 | 6 nM | CCC(C)(C)C(=O)O[C@H]1C[C@](C)(CSc2ccccc2)O[C@@H]2CC[C@H](C)[C@H](CC[C@@H]3C[C@@H](O)CC(=O)O3)C12 (some centres not stated) | 0% | –
0.5 | 2800 nM | CCC(C)(C)C(=O)O[C@@H](C[C@@H](C)CO)C1[C@H](O)CC[C@H](C)[C@@H]1CC[C@@H]1C[C@@H](O)CC(=O)O1 (some centres not stated) | – | –
63 | 59 nM | CCC(C)(C)C(=O)O[C@H]1C[C@H](C)C(=O)[C@@H]2CC[C@H](C)[C@H](CC[C@@H]3C[C@@H](O)CC(=O)O3)C12 (some centres not stated) | -68% | –
300 | 6 nM | CCC(C)(C)C(=O)O[C@H]1C[C@@H](C)[C@@H](OP(=O)(c2ccccc2)c2ccccc2)[C@@H]2CC[C@H](C)[C@H](CC[C@@H]3C[C@@H](O)CC(=O)O3)C12 (some centres not stated) | -27% | –
73 | 40.8 nM | CCC(C)(C)C(=O)O[C@H]1C[C@@H](C)[C@@H](O)[C@@H]2CC[C@H](C)[C@H](CC[C@@H]3C[C@@H](O)CC(=O)O3)C12 (some centres not stated) | -37% | Change (Canis familiaris [4]): 19%
94 | 16 nM | CCC(C)(C)C(=O)O[C@H]1C[C@@H](C)[C@@H](OC(=O)N(Cc2ccccc2)Cc2ccccc2)[C@@H]2CC[C@H](C)[C@H](CC[C@@H]3C[C@@H](O)CC(=O)O3)C12 (some centres not stated) | -4% | –
– | – | CC[C@H](C)C(=O)O[C@H]1C[C@@H](C)C=C2C=C[C@H](C)[C@H](CC[C@@H]3C[C@@H](O)CC(=O)O3)C21 (some centres not stated) | – | Change (Canis familiaris [5]): 25%; Change (Canis familiaris [6]): 38%; Change (Canis familiaris [7]): 25%
138 | 13 nM | CCC(C)(C)C(=O)O[C@H]1C[C@@H](C)CC2CC[C@H](C)[C@H](CC[C@@H]3C[C@@H](O)CC(=O)O3)C21 (some centres not stated) | – | –
70 | 35 nM | CCC(C)(C)C(=O)O[C@H]1CC(C)(C)O[C@@H]2CC[C@H](C)[C@H](CC[C@@H]3C[C@@H](O)CC(=O)O3)C12 (some centres not stated) | -67% | Change (Canis familiaris [8]): 20%
125 | 34 nM | CCC(C)(C)C(=O)O[C@H]1C[C@@H](C)C(=O)[C@@H]2CC[C@H](C)[C@H](CC[C@@H]3C[C@@H](O)CC(=O)O3)C12 (some centres not stated) | -56% | –
360 | 5 nM | CCC(C)(C)C(=O)O[C@H]1C[C@@H](C)[C@@H](OC(=O)NCc2ccccc2)[C@@H]2CC[C@H](C)[C@H](CC[C@@H]3C[C@@H](O)CC(=O)O3)C12 (some centres not stated) | -27% | –
11.1 | 269 nM | CCC(C)(C)C(=O)O[C@H]1C[C@H](C)[C@H](O)[C@@H]2CC[C@H](C)[C@H](CC[C@@H]3C[C@@H](O)CC(=O)O3)C12 (some centres not stated) | – | –
